Measured values published in ChEMBL document CHEMBL1777787, “Identification of 4H,6H-[2]benzoxepino[4,5-c][1,2]oxazoles as novel squalene synthase inhibitors” (Bioorg Med Chem Lett, 2011).

Tests used:
Squalene synthase = molecular target: T1, Squalene synthase (Homo sapiens, UniProt P37268); assay: Inhibition of recombinant squalene synthase assessed as conversion of trans,trans-[1-3H]farnesyl pyrophosphate to [3H]squalene after 10 mins by liquid scintillation counting
T1 sequence (P37268 whole entry): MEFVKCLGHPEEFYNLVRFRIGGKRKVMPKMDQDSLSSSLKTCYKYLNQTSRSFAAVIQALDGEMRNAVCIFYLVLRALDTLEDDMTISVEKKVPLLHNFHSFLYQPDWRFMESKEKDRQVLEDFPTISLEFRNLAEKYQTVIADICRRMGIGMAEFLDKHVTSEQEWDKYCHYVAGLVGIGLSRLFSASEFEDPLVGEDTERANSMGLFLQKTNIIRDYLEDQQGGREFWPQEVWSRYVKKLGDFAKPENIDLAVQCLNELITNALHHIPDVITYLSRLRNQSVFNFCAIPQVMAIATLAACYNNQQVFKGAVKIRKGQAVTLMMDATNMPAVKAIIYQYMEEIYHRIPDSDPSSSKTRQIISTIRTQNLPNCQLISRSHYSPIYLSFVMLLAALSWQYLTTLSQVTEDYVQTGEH
Procedure, shortened: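 Recombinant SQS in 1 mM NADPH, 5 mM DTT, 10% PBS, 10 mM sodium fluoride and 0.5 mM MgCl₂, pH 7.5. Compounds were added from DMSO at defined concentrations. The reaction was started with farnesyl pyrophosphate plus 0.2 nM trans,trans-[1-³H]-farnesyl pyrophosphate, run 10 min at 37 °C, then extracted with chloroform/methanol. IC50 values are means of three experiments.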

[1] = Stability in human liver microsomes assessed as compound remaining after 60 mins; format: ADME, Microsome; settings: read-out: Stability
Mus musculus [2] = assay: In vivo inhibition of squalene synthase in NMRI mouse assessed as inhibition of hepatic [14C]cholesterol biosynthesis at 3 mg/kg, po measured after 1 hr by liquid scintillation counting
Mus musculus [3] = assay: In vivo inhibition of squalene synthase in NMRI mouse assessed as inhibition of hepatic [14C]cholesterol biosynthesis at 1 mg/kg, po measured after 1 hr by liquid scintillation counting

IC50 (Squalene synthase) [µM]	remaining at 1 h [1] [%]	SMILES	inhibition in vivo at 3 mg/kg (Mus musculus [2]) [%]	inhibition in vivo at 1 mg/kg (Mus musculus [3]) [%]
0.162	–	COc1cccc([C@H]2O[C@H](CC(=O)N3CC[C@@H](O)C3)c3noc(C(C)C)c3-c3ccc(Cl)cc32)c1OC	–	–
0.131	91	COc1cccc([C@H]2O[C@H](CC(=O)N3CCC(CC(=O)O)CC3)c3noc(C(C)C)c3-c3ccc(Cl)cc32)c1OC	80	–
0.112	–	COc1cccc([C@H]2O[C@H](CC(=O)N3CCC(C(=O)O)CC3)c3noc(C(C)C)c3-c3ccc(Cl)cc32)c1OC	–	–
5.5	–	COc1cccc(C2OC(CC(=O)O)c3noc(C(C)C)c3-c3ccc(Cl)cc32)c1OC (single isomer, unassigned; enantiomer 2)	–	–
0.169	64	COc1cccc(C2OC(CC(=O)O)c3noc(C(C)C)c3-c3ccc(Cl)cc32)c1OC (single isomer, unassigned; enantiomer 3)	31	–

The next lines start with the compound.

SMILES	IC50 (Squalene synthase) [µM]	remaining at 1 h [1] [%]	inhibition in vivo at 3 mg/kg (Mus musculus [2]) [%]	inhibition in vivo at 1 mg/kg (Mus musculus [3]) [%]
COc1cccc([C@@H]2O[C@@H](CC(=O)O)c3noc(C(C)C)c3-c3ccc(Cl)cc32)c1OC	1.42	–	–	–
COc1cccc([C@H]2O[C@H](CC(=O)O)c3noc(C(C)C)c3-c3ccc(Cl)cc32)c1OC	0.056	100	58	–
COc1cccc([C@H]2O[C@H](CC(=O)O)C(=O)N(CC(C)(C)CO)c3ccc(Cl)cc32)c1OC	0.223	–	–	–
COc1cccc([C@H]2O[C@H](CC(=O)N3CCC(CC(=O)O)CC3)C(=O)N(CC(C)(C)CO)c3ccc(Cl)cc32)c1OC	0.26	37	–	–
COc1cccc([C@H]2O[C@H](CC(=O)N3CCC(CC(=O)O)CC3)C(=O)N(CC(C)(C)COC(C)=O)c3ccc(Cl)cc32)c1OC [LAPAQUISTAT ACETATE]	0.213	7	73	59
